A word on the IC50: it is the concentration at which inhibition is half-maximal.

The results in this text go back to ChEMBL document CHEMBL1128278, “Design, synthesis, and structure--activity relationship studies for a new imidazole series of J774 macrophage specific acyl-CoA:cholesterol acyltransferase (ACAT) inhibitors” (J Med Chem, 1995).

Assay [1] in a line: Acyl coenzyme A:cholesterol acyltransferase inhibition in cell culture measured in murine IC-21 macrophages.
Assay [2] has as its target T1, Sterol O-acyltransferase 1 (Rattus norvegicus, UniProt O70536).
T1 sequence (O70536 whole entry): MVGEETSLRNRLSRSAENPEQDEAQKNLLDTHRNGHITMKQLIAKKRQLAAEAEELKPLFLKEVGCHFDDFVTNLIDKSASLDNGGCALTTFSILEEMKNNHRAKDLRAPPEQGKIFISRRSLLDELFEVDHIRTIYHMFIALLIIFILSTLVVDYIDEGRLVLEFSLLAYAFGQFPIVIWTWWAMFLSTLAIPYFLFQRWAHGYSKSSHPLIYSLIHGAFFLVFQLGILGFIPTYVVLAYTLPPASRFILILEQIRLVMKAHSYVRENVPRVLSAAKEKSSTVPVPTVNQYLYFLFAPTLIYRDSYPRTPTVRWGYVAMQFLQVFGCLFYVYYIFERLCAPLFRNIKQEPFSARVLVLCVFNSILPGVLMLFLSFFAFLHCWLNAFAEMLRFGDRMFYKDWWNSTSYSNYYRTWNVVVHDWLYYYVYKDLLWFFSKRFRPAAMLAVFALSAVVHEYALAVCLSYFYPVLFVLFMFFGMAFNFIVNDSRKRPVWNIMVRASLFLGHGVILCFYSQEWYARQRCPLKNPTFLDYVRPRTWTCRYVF
Description: Concentration required to inhibit 50% activity of Acyl coenzyme A:cholesterol acyltransferase 1 in vitro using rat liver microsome. Type of assay: microsomes. Conditions: read-out: IC50. A digest of the protocol:
(§1)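 Rat liver microsomes; ACAT activity read as [14C]cholesteryl oleate formed from [14C]oleoyl-CoA (pmol/min/mg). Inhibitors added in 5 µL DMSO. Duplicate assays with at least four inhibitor concentrations bracketing the IC50; IC50 is the concentration giving 50% inhibition of ACAT activity. Average range of replicates ±17%.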
A general note: Liver microsomes are vesicles of endoplasmic reticulum, rich in cytochrome P450 enzymes.

The target of assay [3] is T1, Sterol O-acyltransferase 1. Description: ACAT activity was determined in rat hepatic microsomes by measuring the formation of labeled cholesteryl oleate (pmol/midmg) from [14C]oleoyl-CoA. The format is functional, Liver. A digest of the protocol: as §1
Assay [4] deals with J774. The experiment in a line: Concentration required to inhibit 50% activity of J774 macrophage cholesterol esterification. Type of assay: functional, cell-based. Conditions: Mus musculus. Summed up:
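Intact J774A.1 cells, seeded at 3 x 10^4 cells/cm2 and grown 36 h, then loaded 17 h with ac-LDL in 10% FBS-DMEM. Inhibitors in DMSO (1.0% final) for 4 h, with [14C]oleate–BSA for the last 2 h. Cholesteryl ester separated by TLC and counted (nmol/h/mg Lowry protein).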

Assay [5] is described as follows: Acyl coenzyme A:cholesterol acyltransferase activity was determined in J774 macrophages by measuring the formation of labeled cholesteryl oleate (pmol/midmg) from [14C]oleoyl-CoA. Type of assay: functional. A digest of the protocol:
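J774 cells grown in high-glucose DMEM with 10% FBS at 37 °C, 6% CO2, then harvested for microsome preparation. ACAT activity in these microsomes measured as in the hepatic assay, as [14C]cholesteryl oleate formed from [14C]oleoyl-CoA, with inhibitors in DMSO. IC50 taken as the concentration giving 50% inhibition.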

Assay [6] in a line: Acyl coenzyme A:cholesterol acyltransferase inhibition in cell culture measured in murine J774 macrophages.

Take `CCCCN(C)CCN(CCOCCSc1nc(-c2ccc(OC)cc2)c(-c2ccc(OC)cc2)[nH]1)C(=O)Nc1ccc(F)cc1F`: the IC50 in assay [1] stood at 630 nM; in assay [2] it was 1500 nM.
Regarding `CCCCCCCN(CCCCCSc1nc(-c2ccc(N(C)C)cc2)c(-c2ccc(N(C)C)cc2)[nH]1)C(=O)NC(C)C`, the IC50 in assay [3] is 80 nM; in assay [2] it was 80 nM; in assay [4], 4 nM; in assay [5] it was 0.6 nM; in assay [6] it was 3 nM.
With `CCCCCCCN(CCCCCSc1nc(-c2ccccc2)c(-c2ccccc2)[nH]1)C(=O)Nc1ccc(F)cc1F` [LECIMIBIDE], the IC50 stood at 1000 nM in assay [4], 25 nM in assay [5] and 1000 nM in assay [6].
